# Test results as given in ChEMBL document CHEMBL3407388, “Synthesis, anticancer activity and molecular docking studies on a series of heterocyclic trans-cyanocombretastatin analogues as antitubulin agents” (2015).
# Experiments:
# MV4-11 = assay: Anti-leukemic activity against human MV4-11 cells assessed as cell dead after 24 to 48 hrs by annexin V-FITC/7-AAD staining-based flow cytometric analysis; format: functional; conditions: for CC50: read-out: LD50 (the source's name)
# Method in brief: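 MV4-11 cells grown in IMDM with 10% FBS, penicillin and streptomycin, seeded at 5 × 10^5/ml and treated. At 24 and 48 h they were stained with annexin V-FITC plus 1 μg/ml 7-AAD. Percent dead cells (annexin V+) was read by flow cytometry and expressed relative to the DMSO vehicle control.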
# TUR = assay: Cytotoxicity against human TUR cells assessed as apoptotic/dead cells after 24 to 48 hrs by annexin V-FITC/7-AAD staining-based flow cytometric analysis; format: functional
# MOLM-13 = assay: Cytotoxicity against human MOLM13 cells assessed as apoptotic/dead cells after 24 to 48 hrs by annexin V-FITC/7-AAD staining-based flow cytometric analysis; format: functional
# THP-1 = assay: Cytotoxicity against human THP1 cells assessed as apoptotic/dead cells after 24 to 48 hrs by annexin V-FITC/7-AAD staining-based flow cytometric analysis; format: functional
# Tubulin (Homo sapiens) = Tubulin (Homo sapiens) (UniProt P68371+Q9H4B7+P0DPH7+P68366+Q13509+Q71U36+P04350+Q3ZCM7+P07437+P68363+Q9BQE3+Q6PEY2+Q13885+Q9BVA1+Q9BUF5); assay: Inhibition of tubulin polymerization in human MV4-11 cells at 50 nM after 2 hrs by immunoblot analysis relative to control; format: cell-based
# Method in brief: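 MV4-11 AML cells were exposed for 2 h to 25, 50 or 100 nM compound. Free tubulin (supernatant) and polymerized tubulin (pellet) were separated and detected by anti-tubulin immunoblot.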
# [1] = (§1) Cytotoxicity against human KG1 cells assessed as apoptotic/dead cells after 24 to 48 hrs by annexin V-FITC/7-AAD staining-based flow cytometric analysis; format: functional; conditions: KG-1, read-out: LD50 (the source's name)
# KG-1 = assay: as §1; format: functional
# [2] = (§2) Cytotoxicity against human MLL-ENL cells assessed as apoptotic/dead cells after 24 to 48 hrs by annexin V-FITC/7-AAD staining-based flow cytometric analysis; format: functional; conditions: read-out: LD50 (the source's name)
# Homo sapiens = organism: Homo sapiens; assay: as §2; format: functional
# K562 = assay: Cytotoxicity against human K562 cells assessed as apoptotic/dead cells after 24 to 48 hrs by annexin V-FITC/7-AAD staining-based flow cytometric analysis; format: functional
# [3] = (§3) Cytotoxicity against human Kasumi-4 cells assessed as apoptotic/dead cells after 24 to 48 hrs by annexin V-FITC/7-AAD staining-based flow cytometric analysis; format: functional; conditions: read-out: LD50 (the source's name)
# Kasumi-4 = assay: as §3; format: functional
# [4] = (§4) Cytotoxicity against human KCL22 cells assessed as apoptotic/dead cells after 24 to 48 hrs by annexin V-FITC/7-AAD staining-based flow cytometric analysis; format: functional; conditions: KCL-22, read-out: LD50 (the source's name)
# KCL-22 = assay: as §4; format: functional
# Leukemia cell = assay: Cytotoxicity against human primary blast crisis phase of chronic myeloid leukemia cells assessed as apoptotic/dead cells at 25 to 200 nM by CD45-APC-H7/ annexin V-FITC/7-AAD staining-based flow cytometric analysis; format: functional; conditions: TDE = time-dependent effect
# Method in brief: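 Cryopreserved primary blast-crisis CML samples, obtained with informed consent and IRB approval, were thawed, cultured and treated with the indicated doses. At 48 h they were stained with CD45-APC-H7, then annexin V-FITC and 7-AAD. Percent annexin V+ blasts by flow cytometry, normalized to the DMSO control.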
# Kasumi 1 = assay: Cytotoxicity against human Kasumi-1 cells assessed as apoptotic/dead cells after 24 to 48 hrs by annexin V-FITC/7-AAD staining-based flow cytometric analysis; format: functional
# [5] = (§5) Cytotoxicity against human HL60 cells assessed as apoptotic/dead cells after 24 to 48 hrs by annexin V-FITC/7-AAD staining-based flow cytometric analysis; format: functional; conditions: HL-60, read-out: LD50 (the source's name)
# HL-60 = assay: as §5; format: functional
# TF-1 = assay: (§6) Cytotoxicity against human TF1 cells assessed as apoptotic/dead cells after 24 to 48 hrs by annexin V-FITC/7-AAD staining-based flow cytometric analysis; format: functional
# [6] = as §6; format: functional; conditions: TF-1, read-out: LD50 (the source's name)
# [7] = Cytotoxicity against human primary blast crisis phase of chronic myeloid leukemia cells assessed as apoptotic/dead cells at 25 nM measured at 96 hrs by CD45-APC-H7/ annexin V-FITC/7-AAD staining-based flow cytometric analysis relative to control; format: functional, Leukemia cell
# Method in brief: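 Thawed cryopreserved primary blast-crisis CML cells were treated and read at 24, 48 and 96 h time-points. Staining used CD45-APC-H7, annexin V-FITC and 7-AAD. Apoptotic/dead cells were scored by flow cytometry as percent annexin V+ blasts, normalized to the DMSO control.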
# [8] = read-out: LD50 (the source's name)
smiles,measurement,setting,value
COc1ccc(/C(C#N)=C/c2nc3ccccc3s2)cc1OC,CC50,MV4-11,1220 nM
COc1cc(/C(C#N)=C/c2csc3ccccc23)cc(OC)c1OC,Activity,MV4-11,Dose-dependent effect
same,CC50,MV4-11,180 nM
COc1cc(OC)cc(/C(C#N)=C/c2cc3ccccc3o2)c1,CC50,MV4-11,1170 nM
COc1ccc(/C(C#N)=C/c2cc3ccccc3s2)cc1OC,CC50,MV4-11,6060 nM
COc1cc(/C(C#N)=C/c2cc3ccccc3s2)cc(OC)c1OC,Activity,TUR,Dose-dependent effect
same,CC50,TUR; [8],93 nM
same,Activity,MOLM-13,Dose-dependent effect
same,CC50,MOLM-13; [8],83 nM
same,Activity,THP-1,Dose-dependent effect
same,CC50,THP-1; [8],227 nM
same,inhibition,Tubulin (Homo sapiens),> 50%
same,CC50,[1],113 nM
same,Activity,KG-1,Dose-dependent effect
same,CC50,[2],271 nM
same,Activity,Homo sapiens,Dose-dependent effect
same,Activity,K562,Dose-dependent effect
same,CC50,K562; [8],99.5 nM
same,CC50,[3],156 nM
same,Activity,Kasumi-4,Dose-dependent effect
same,CC50,[4],114 nM
same,Activity,KCL-22,Dose-dependent effect
same,Activity,Leukemia cell,tde
same,Activity,Kasumi 1,Dose-dependent effect
same,CC50,Kasumi 1; [8],151 nM
same,CC50,[5],120 nM
same,Activity,HL-60,Dose-dependent effect
same,Activity,TF-1,Dose-dependent effect
same,CC50,[6],79.5 nM
same,Activity,[7],>50%
same,CC50,MV4-11,18 nM
